The source made the active and inactive calls. The calls are words filed in the database; no cut-off is given here.
Target: T1, Estrogen receptor (Rattus norvegicus) (UniProt P06211+Q62986)
Experiment: Relative binding affinity (RBA) on estrogen receptor was measured by in vitro using cytosol from the immature rat uterus
Assay type: protein assay
Outline: (§1)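 Competitive displacement of [3H]estradiol from estrogen receptor. Incubation was 3 h at 25 °C. Nonspecific binding was defined with 1000 nM unlabeled estradiol. RBA = 100 × IC50(estradiol)/IC50(compound), with estradiol set at 100%.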

`CCCCN(C)C(=O)CCSC(Cc1ccc(O)cc1)c1ccc(O)cc1` (stereo not drawn) and `CCCCN(C)C(=O)CCCCCSC(Cc1ccc(O)cc1)c1ccc(O)cc1` (stereo not drawn) are the same in RBA: 0.01% for the first, 0.01% for the second.

`OCCCCCCCCCCCSC(Cc1ccc(O)cc1)c1ccc(O)cc1` (stereo not drawn) and `COc1ccc(C(Cc2ccc(O)cc2)SCCCCCCCCCCCO)cc1` (stereo not drawn) are the same in RBA: 0.02% for the first, 0.02% for the second.

`CCCCN(C)C(=O)CCCCCCCCCCSC(Cc1ccc(O)cc1)c1ccc(O)cc1` (stereo not drawn) and `CCCCN(C)C(=O)CCCCCCCSC(Cc1ccc(O)cc1)c1ccc(O)cc1` (stereo not drawn) are the same in RBA: 0.01% for the first, 0.01% for the second.

First: CCCCN(C)C(=O)CCSC(Cc1ccc(O)cc1)c1ccc(OC)cc1 (stereo not drawn)
Second: CCCCN(C)C(=O)CCCCCCCSC(Cc1ccc(O)cc1)c1ccc(OC)cc1 (stereo not drawn)
The RBA of the first is lower: 0.01% for the first, 0.05% for the second.

`CCCCN(C)C(=O)CCCCCCCCCCC1Cc2cc(O)ccc2[C@H]2CC[C@]3(C)[C@@H](O)[C@H](Cl)C[C@H]3[C@H]12` (stereo partly drawn) showed an RBA of 1.2%.

Target: T1, Estrogen receptor (Rattus norvegicus)
Experiment: Relative binding affinity (RBA) on estrogen receptor was measured by in vitro using cytosol from the immature rat uterus; N means no binding observed
Assay type: protein assay
Outline: as §1

With `CCCCN(C)C(=O)CCCCCCCCCCSC(Cc1ccc(O)cc1)c1ccc(OC)cc1` (stereo not drawn) the “relative binding affinity (RBA)” value was “inactive”.
For `COc1ccc(C(Cc2ccc(OCc3ccccc3)cc2)SCCCCCCCCCCCO)cc1` (stereo not drawn), the “relative binding affinity (RBA)” value was “inactive”.
In the case of `CCCCN(C)C(=O)CCSC(Cc1ccc(OC)cc1)c1ccc(OC)cc1` (stereo not drawn), the “relative binding affinity (RBA)” value is reported as “inactive”.
In the case of `CCCCN(C)C(=O)CCCCCCCSC(Cc1ccc(OC)cc1)c1ccc(OC)cc1` (stereo not drawn), the “relative binding affinity (RBA)” value is reported as “inactive”.
With `CCCCN(C)C(=O)CCCCCCCCCCCSC(Cc1ccc(OC)cc1)c1ccc(OC)cc1` (stereo not drawn) the “relative binding affinity (RBA)” value was “inactive”.
For `CCCCN(C)C(=O)CCSC(Cc1ccc(OCc2ccccc2)cc1)c1ccc(OC)cc1` (stereo not drawn), the “relative binding affinity (RBA)” value was “inactive”.
In the case of `CCCCN(C)C(=O)CCCCCCCCCCCSC(Cc1ccc(O)cc1)c1ccc(OC)cc1` (stereo not drawn), the “relative binding affinity (RBA)” value is reported as “inactive”.
For `CCCCN(C)C(=O)CCCCCCCSC(Cc1ccc(OCc2ccccc2)cc1)c1ccc(OC)cc1` (stereo not drawn), the “relative binding affinity (RBA)” value was “inactive”.

Test system: ZR-75-1
Experiment: (§2) Inhibition of E2-induced proliferation of ZR-75-1 cells at 1 uM
Assay type: functional, Homo sapiens
Outline: (§3)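 ZR-75-1 cells (passages 90-96, kept in phenol-red-free RPMI-1640 with 10 nM E2) were plated at 10 000 cells/dish in SD medium (5% dextran-charcoal FBS, insulin) and allowed to adhere for 3 days. They were then treated for 9 days at 37 °C with compound (1 uM, ethanol vehicle 0.1%) plus E2 0.1 nM, with medium changed every 2-3 days. Read-out was DNA content. % inhibition = 100 − [(D−B)/(C−A)]×100. Done in triplicate.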

For `CCCCN(C)C(=O)CCCCCCCCCCC1Cc2cc(O)ccc2[C@H]2CC[C@]3(C)[C@@H](O)[C@H](Cl)C[C@H]3[C@H]12` (stereo partly drawn), the Binding was 1403 (ng of DNA) dish-1.

Test system: ZR-75-1
Experiment: as §2
Assay type: functional, Homo sapiens
Outline: as §3

In the case of `CCCCN(C)C(=O)CCCCCCCCCCC1Cc2cc(O)ccc2[C@H]2CC[C@]3(C)[C@@H](O)[C@H](Cl)C[C@H]3[C@H]12` (stereo partly drawn), the Binding is reported as 662 (ng of DNA) dish-1.

Target: T2, Estrogen receptor (Homo sapiens) (UniProt Q92731+P03372)
Experiment: Ability to inhibit E2-induced proliferation of ZR-75-1 cells at a dose of 1 uM
Assay type: functional, cell-based
Outline: as §3

First: CCCCN(C)C(=O)CCSC(Cc1ccc(O)cc1)c1ccc(O)cc1 (stereo not drawn)
Second: CCCCN(C)C(=O)CCCCCSC(Cc1ccc(O)cc1)c1ccc(O)cc1 (stereo not drawn)
The DNA content per dish (cell proliferation) ((ng of DNA) dish-1) of the first is higher: 2600 for the first, 2050 for the second.

First: OCCCCCCCCCCCSC(Cc1ccc(O)cc1)c1ccc(O)cc1 (stereo not drawn)
Second: COc1ccc(C(Cc2ccc(O)cc2)SCCCCCCCCCCCO)cc1 (stereo not drawn)
The DNA content per dish (cell proliferation) ((ng of DNA) dish-1) of the first is higher: 2230 for the first, 1280 for the second.

Going from `CCCCN(C)C(=O)CCCCCCCCCCSC(Cc1ccc(O)cc1)c1ccc(O)cc1` (stereo not drawn) to `CCCCN(C)C(=O)CCCCCCCSC(Cc1ccc(O)cc1)c1ccc(O)cc1` (stereo not drawn), the DNA content per dish (cell proliferation) ((ng of DNA) dish-1) rises from 1390 to 2070.

First: CCCCN(C)C(=O)CCSC(Cc1ccc(O)cc1)c1ccc(OC)cc1 (stereo not drawn)
Second: CCCCN(C)C(=O)CCSC(Cc1ccc(OC)cc1)c1ccc(OC)cc1 (stereo not drawn)
The DNA content per dish (cell proliferation) ((ng of DNA) dish-1) of the first is lower: 902 for the first, 1010 for the second.

First: CCCCN(C)C(=O)CCCCCCCCCCSC(Cc1ccc(O)cc1)c1ccc(OC)cc1 (stereo not drawn)
Second: CCCCN(C)C(=O)CCCCCCCCCCCSC(Cc1ccc(O)cc1)c1ccc(OC)cc1 (stereo not drawn)
The DNA content per dish (cell proliferation) ((ng of DNA) dish-1) of the first is higher: 1320 for the first, 1090 for the second.

First: COc1ccc(C(Cc2ccc(OCc3ccccc3)cc2)SCCCCCCCCCCCO)cc1 (stereo not drawn)
Second: CCCCN(C)C(=O)CCCCCCCCCCSC(Cc1ccc(OCc2ccccc2)cc1)c1ccc(OC)cc1 (stereo not drawn)
The DNA content per dish (cell proliferation) ((ng of DNA) dish-1) of the first is lower: 1100 for the first, 1120 for the second.

First: CCCCN(C)C(=O)CCCCCCCSC(Cc1ccc(OC)cc1)c1ccc(OC)cc1 (stereo not drawn)
Second: CCCCN(C)C(=O)CCCCCCCCCCCSC(Cc1ccc(OC)cc1)c1ccc(OC)cc1 (stereo not drawn)
The DNA content per dish (cell proliferation) ((ng of DNA) dish-1) of the first is lower: 1150 for the first, 1350 for the second.

Compared with `CCCCN(C)C(=O)CCSC(Cc1ccc(OCc2ccccc2)cc1)c1ccc(OC)cc1` (stereo not drawn), `CCCCN(C)C(=O)CCCCCCCSC(Cc1ccc(OCc2ccccc2)cc1)c1ccc(OC)cc1` (stereo not drawn) is higher in DNA content per dish (cell proliferation) ((ng of DNA) dish-1): 1020 for the first, 1070 for the second.

`CCCCN(C)C(=O)CCCCCCCSC(Cc1ccc(O)cc1)c1ccc(OC)cc1` (stereo not drawn) showed a DNA content per dish (cell proliferation) ((ng of DNA) dish-1) of 915.

Test system: ZR-75-1
Experiment: Stimulation of basal cell proliferation of ZR-75-1 cells at 1 uM
Assay type: functional, Homo sapiens
Outline: (§4)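 ZR-75-1 cells were plated at 10 000 cells/dish in phenol-red-free SD medium (5% dextran-charcoal FBS) and allowed to adhere for 3 days. Compound was added at 1 uM without E2 (controls received 0.1% ethanol). Cells were incubated for 9 days at 37 °C with medium renewed every 2-3 days. Basal proliferation was read as DNA content (ng/dish). Done in triplicate.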

With `CCCCN(C)C(=O)CCCCCCCCCCC1Cc2cc(O)ccc2[C@H]2CC[C@]3(C)[C@@H](O)[C@H](Cl)C[C@H]3[C@H]12` (stereo partly drawn) the Binding was 679 (ng of DNA) dish-1.

Target: T2, Estrogen receptor (Homo sapiens)
Experiment: Ability to stimulate the basal cell proliferation of ZR-75-1 cells at a dose of 1 uM
Assay type: functional, cell-based
Outline: as §4

Compared with `CCCCN(C)C(=O)CCSC(Cc1ccc(O)cc1)c1ccc(O)cc1` (stereo not drawn), `CCCCN(C)C(=O)CCCCCSC(Cc1ccc(O)cc1)c1ccc(O)cc1` (stereo not drawn) is lower in Binding ((ng of DNA) dish-1): 1890 for the first, 1440 for the second.

First: OCCCCCCCCCCCSC(Cc1ccc(O)cc1)c1ccc(O)cc1 (stereo not drawn)
Second: COc1ccc(C(Cc2ccc(O)cc2)SCCCCCCCCCCCO)cc1 (stereo not drawn)
The Binding ((ng of DNA) dish-1) of the first is higher: 1540 for the first, 839 for the second.

Going from `CCCCN(C)C(=O)CCCCCCCCCCSC(Cc1ccc(O)cc1)c1ccc(O)cc1` (stereo not drawn) to `CCCCN(C)C(=O)CCCCCCCSC(Cc1ccc(O)cc1)c1ccc(O)cc1` (stereo not drawn), the Binding ((ng of DNA) dish-1) rises from 1150 to 1410.

First: CCCCN(C)C(=O)CCSC(Cc1ccc(O)cc1)c1ccc(OC)cc1 (stereo not drawn)
Second: CCCCN(C)C(=O)CCSC(Cc1ccc(OC)cc1)c1ccc(OC)cc1 (stereo not drawn)
The Binding ((ng of DNA) dish-1) of the first is lower: 684 for the first, 741 for the second.

Going from `CCCCN(C)C(=O)CCCCCCCCCCSC(Cc1ccc(O)cc1)c1ccc(OC)cc1` (stereo not drawn) to `CCCCN(C)C(=O)CCCCCCCCCCCSC(Cc1ccc(O)cc1)c1ccc(OC)cc1` (stereo not drawn), the Binding ((ng of DNA) dish-1) rises from 733 to 807.

First: COc1ccc(C(Cc2ccc(OCc3ccccc3)cc2)SCCCCCCCCCCCO)cc1 (stereo not drawn)
Second: CCCCN(C)C(=O)CCCCCCCCCCSC(Cc1ccc(OCc2ccccc2)cc1)c1ccc(OC)cc1 (stereo not drawn)
The Binding ((ng of DNA) dish-1) of the first is lower: 725 for the first, 749 for the second.

Compared with `CCCCN(C)C(=O)CCCCCCCSC(Cc1ccc(OC)cc1)c1ccc(OC)cc1` (stereo not drawn), `CCCCN(C)C(=O)CCCCCCCCCCCSC(Cc1ccc(OC)cc1)c1ccc(OC)cc1` (stereo not drawn) is higher in Binding ((ng of DNA) dish-1): 746 for the first, 800 for the second.

First: CCCCN(C)C(=O)CCSC(Cc1ccc(OCc2ccccc2)cc1)c1ccc(OC)cc1 (stereo not drawn)
Second: CCCCN(C)C(=O)CCCCCCCSC(Cc1ccc(OCc2ccccc2)cc1)c1ccc(OC)cc1 (stereo not drawn)
The Binding ((ng of DNA) dish-1) of the first is lower: 789 for the first, 791 for the second.

Molecule `CCCCN(C)C(=O)CCCCCCCSC(Cc1ccc(O)cc1)c1ccc(OC)cc1` (stereo not drawn) has a Binding ((ng of DNA) dish-1) of 698.

Test system: not listed separately
Experiment: Percent inhibition of Estradiol (E2) induced cell proliferation
Set-up: scale not given: the % may be the effect or the level left

`CCCCN(C)C(=O)CCCCCSC(Cc1ccc(O)cc1)c1ccc(O)cc1` (stereo not drawn) showed an Activity of 49%.

Test system: not listed separately
Experiment: Antiestrogenic activity against Estradiol (E2) induced cell proliferation
Set-up: concentration or dose not given beside the values

First: CCCCN(C)C(=O)CCSC(Cc1ccc(O)cc1)c1ccc(OC)cc1 (stereo not drawn)
Second: CCCCN(C)C(=O)CCSC(Cc1ccc(OC)cc1)c1ccc(OC)cc1 (stereo not drawn)
The Activity of the first is higher: 66% for the first, 57% for the second.

Compared with `CCCCN(C)C(=O)CCCCCCCCCCSC(Cc1ccc(O)cc1)c1ccc(OC)cc1` (stereo not drawn), `CCCCN(C)C(=O)CCCCCCCCCCCSC(Cc1ccc(O)cc1)c1ccc(OC)cc1` (stereo not drawn) is higher in Activity: 8% for the first, 55% for the second.

Going from `COc1ccc(C(Cc2ccc(OCc3ccccc3)cc2)SCCCCCCCCCCCO)cc1` (stereo not drawn) to `CCCCN(C)C(=O)CCCCCCCCCCSC(Cc1ccc(OCc2ccccc2)cc1)c1ccc(OC)cc1` (stereo not drawn), the Activity rises from 41% to 42%.

Compared with `CCCCN(C)C(=O)CCCCCCCSC(Cc1ccc(OC)cc1)c1ccc(OC)cc1` (stereo not drawn), `CCCCN(C)C(=O)CCCCCCCCCCCSC(Cc1ccc(OC)cc1)c1ccc(OC)cc1` (stereo not drawn) is lower in Activity: 36% for the first, 13% for the second.

Compared with `CCCCN(C)C(=O)CCSC(Cc1ccc(OCc2ccccc2)cc1)c1ccc(OC)cc1` (stereo not drawn), `CCCCN(C)C(=O)CCCCCCCSC(Cc1ccc(OCc2ccccc2)cc1)c1ccc(OC)cc1` (stereo not drawn) is lower in Activity: 64% for the first, 56% for the second.

Going from `CCCCN(C)C(=O)CCCCCCCCCCC1Cc2cc(O)ccc2[C@H]2CC[C@]3(C)[C@@H](O)[C@H](Cl)C[C@H]3[C@H]12` (stereo partly drawn) to `CCCCN(C)C(=O)CCCCCCCSC(Cc1ccc(O)cc1)c1ccc(OC)cc1` (stereo not drawn), the Activity falls from 103% to 66%.

Test system: not listed separately
Experiment: Compound was tested for percent inhibition of the Estradiol (E2) induced cell proliferation
Set-up: concentration or dose not given beside the values

Compared with `CCCCN(C)C(=O)CCSC(Cc1ccc(O)cc1)c1ccc(O)cc1` (stereo not drawn), `CCCCN(C)C(=O)CCCCCCCSC(Cc1ccc(O)cc1)c1ccc(O)cc1` (stereo not drawn) is higher in Activity: 40% for the first, 44% for the second.

Compared with `OCCCCCCCCCCCSC(Cc1ccc(O)cc1)c1ccc(O)cc1` (stereo not drawn), `COc1ccc(C(Cc2ccc(O)cc2)SCCCCCCCCCCCO)cc1` (stereo not drawn) is lower in Activity: 42% for the first, 31% for the second.

Compared with `CCCCN(C)C(=O)CCCCCCCCCCSC(Cc1ccc(O)cc1)c1ccc(O)cc1` (stereo not drawn), `CCCCN(C)C(=O)CCCCCCCCCCC1Cc2cc(O)ccc2[C@H]2CC[C@]3(C)[C@@H](O)[C@H](Cl)C[C@H]3[C@H]12` (stereo partly drawn) is higher in Activity: 80% for the first, 94% for the second.
